Screening data from PubChem BioAssay.
OXTR potentiate = potentiates the human oxytocin receptor response; P30559; CHO-OTR cells, Fluo-8 calcium fluorescence, potentiator mode; 0% = oxytocin EC15, 100% = EC100; activation, % at 3 µM; hit rate 0.061% among 320,000;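 active = activation above that plate's cutoff, the mean activation of tested compounds plus 3 SD, cut at about 6.6% in these data, passing the limit was not always enough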
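System: human OTR in CHO cells; Also added: sub-maximal oxytocin, roughly EC15; Timing: compound 6 min at room temperature before oxytocin, 100 s read; Technique: Fluo-8 intracellular calcium fluorescence, ex 470-495, em 515-575 nm; Controls: oxytocin EC15 low and EC100 high; Replication: singlicate.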
OXTR ag = activates the human oxytocin receptor; P30559; CHO-OTR cells, Fluo-8 calcium fluorescence; normalized: DMSO 0%, oxytocin 100%; activation, % at 3 µM; hit rate 0.32% among 320,000;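 active = activation above the mean of all tested compounds plus 3 SD, cutoff set per screening run, cut at about 20% in these data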;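 also: peak over basal fluorescence ratio from a 100 s FLIPR kinetic read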
TAAR1 ag = agonists of human TAAR1 | Q96RJ0 | CHO RD-HGA16 TAAR1, Fluo-8 calcium fluorescence; vehicle wells 0%, saturating PEA agonist 100% | activation, % at 3 µM | hit rate 0.99% among 360,000 | AID 624467;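 active = activation above the mean activation of all test compounds in the run plus 3 SD, cut at about 38% in these data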
Target sequence (Q96RJ0 whole entry, looked up): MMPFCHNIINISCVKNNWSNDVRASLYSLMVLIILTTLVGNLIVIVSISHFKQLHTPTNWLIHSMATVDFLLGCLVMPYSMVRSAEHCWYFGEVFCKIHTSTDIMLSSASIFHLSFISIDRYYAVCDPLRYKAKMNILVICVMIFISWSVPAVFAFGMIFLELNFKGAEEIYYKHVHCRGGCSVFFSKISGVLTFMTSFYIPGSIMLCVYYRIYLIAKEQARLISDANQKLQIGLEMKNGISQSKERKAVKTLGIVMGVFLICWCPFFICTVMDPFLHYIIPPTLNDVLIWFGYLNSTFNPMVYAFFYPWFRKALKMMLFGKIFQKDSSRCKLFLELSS
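Benchmarks: low control DMSO, high control PEA (EC100); System: CHO RD-HGA16 cells carrying human TAAR1 plus Gα16; Detection: Fluo-8 fluorescence, 5 s baseline then 140 s kinetic read; Schedule: 17-24 h plating, Fluo-8 75 min 37 °C, 30 min RT; Read-out basis: % activation from peak over basal fluorescence ratio, DMSO-to-PEA scaled.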
V1aR counter = activates human V1a receptor in oxytocin agonist counter-screen | activation, % at 3 µM | AID 2797 | P37288 | CHO-V1R cells, Fluo-8 calcium fluorescence, agonist mode; 0% DMSO, 100% 3 nM vasopressin | hit rate 0.25% among 320,000;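 active = activation above the mean activation of all tested compounds plus 3 SD, per screening run, cut at about 20% in these data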;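 also: signal is peak over basal fluorescence ratio across a 100 second FLIPR read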
Target sequence (P37288 whole entry, looked up): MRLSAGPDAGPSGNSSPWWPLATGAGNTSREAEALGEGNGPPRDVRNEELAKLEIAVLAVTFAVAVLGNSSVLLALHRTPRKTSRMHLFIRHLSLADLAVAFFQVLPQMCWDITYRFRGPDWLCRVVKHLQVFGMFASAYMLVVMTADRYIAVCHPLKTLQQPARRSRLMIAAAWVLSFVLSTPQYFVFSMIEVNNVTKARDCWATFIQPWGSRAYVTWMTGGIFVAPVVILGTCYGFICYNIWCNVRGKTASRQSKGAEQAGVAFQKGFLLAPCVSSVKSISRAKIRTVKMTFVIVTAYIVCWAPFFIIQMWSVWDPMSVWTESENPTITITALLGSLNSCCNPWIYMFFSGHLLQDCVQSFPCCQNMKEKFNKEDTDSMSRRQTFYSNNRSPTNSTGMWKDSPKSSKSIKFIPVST
TAAR1 antag = antagonists of human TAAR1. Q96RJ0. CHO RD-HGA16 TAAR1, Fluo-8 calcium fluorescence, antagonist. inhibition, % at 3 µM. hit rate 1.5% among 360,000. AID 624466;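 active = inhibition above a per-plate cutoff, the mean inhibition of test compounds on that plate plus 3 SD, cut at about 49% in these data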
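Material: CHO RD-HGA16 cells bearing hTAAR1; compound dosing: one-point dosing, 3 µM nominal final; schedule: dye loading 75 min at 37 °C, then 30 min room temperature; measured by: calcium fluorescence with Fluo-8; control set: vehicle and agonist controls; replication: n of 1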
TAAR1 ag confirm = confirmation of human TAAR1 agonists; activation, % at 3 µM; shares compounds with TAAR1 ag; hit rate 82% among 2,400; CHO RD-HGA16 TAAR1, Fluo-8 calcium fluorescence; scaled: DMSO 0%, maximal phenethylamine 100%; AID 651783;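 active = activation above a cutoff set at the run's mean compound activation plus 3 SD, cut at about 39% in these data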
Ga16 nonsel ag = counter-screen for TAAR1 agonists: nonselective agonists in parental cells | CHO-Ga16 parental, Fluo-8 calcium fluorescence; normalized to maximal ATP response, DMSO zero | activation, % at 3 µM | hit rate 50% among 2,400 | shares compounds with TAAR1 ag;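 active = activation above the run cutoff, the mean activation over all tested wells plus 3 SD, cut at about 12% in these data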
TAAR1 desens = counter-screen for human TAAR1 agonists: agonists that desensitize TAAR1; shares compounds with TAAR1 ag; CHO RD-HGA16 hTAAR1, Fluo-8 calcium, beta-PEA response inhibition; inhibition, % at 3 µM; hit rate 46% among 2,400;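 active = inhibition above the run cutoff, the mean inhibition of all test compounds plus 3 SD, cut at about 49% in these data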;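 also: beta-PEA stimulus applied at its EC80; loss of beta-PEA calcium signal after compound pretreatment read as receptor desensitization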
Ga16 nonsel ant = counter-screen for TAAR1 agonists: nonselective Ga16 antagonists. shares compounds with TAAR1 ag. CHO-Ga16 ATP-induced calcium, Fluo-8 fluorescence. inhibition, % at 3 µM. hit rate 39% among 2,400. AID 651952;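 active = inhibition above the plate's mean compound inhibition plus 3 SD, computed per plate, cut at about 22% in these data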
Of the large screens only hits and unclear results are named; the others gave an inactive call (follow-up assays come after a bar, where shown). This is a sample that favours compounds with a hit; in the whole collection about 2.3% have one here.

COc1cccc(-c2c(C(=O)N/N=C/c3ccoc3)nnn2-c2nonc2N)c1	TAAR1 ag 72 | TAAR1 ag confirm 129 | Ga16 nonsel ag 76 | TAAR1 desens inactive | Ga16 nonsel ant inactive
COc1ccc(Cc2nnc(NC(=O)CSc3ccc(Cl)cc3)s2)cc1OC	TAAR1 ag 87 (no result: OXTR potentiate, OXTR ag, V1aR counter) | TAAR1 ag confirm 75 | Ga16 nonsel ag 42 | TAAR1 desens inactive | Ga16 nonsel ant inactive
COc1ccc(-c2[nH]c(-c3ccc(C)cc3)nc2SCC(=O)Nc2nccs2)cc1	none
Cc1ccc(CNC(=O)OC2CC3CC2[C@H]2CCCCN2C3=O)cc1 (some centres not stated)	TAAR1 ag 54 (no result: OXTR potentiate, OXTR ag, V1aR counter) | TAAR1 ag confirm inactive | Ga16 nonsel ag inactive | TAAR1 desens inactive | Ga16 nonsel ant inactive
COc1ccc(CCNS(=O)(=O)c2cc(C(=O)O)c(Cl)cc2Cl)cc1	none
CSc1ncc(CO)n1Cc1ccccc1	none
C=CCc1c(C)[nH]c(=O)[nH]c1=O	TAAR1 ag 72 | TAAR1 ag confirm inactive | Ga16 nonsel ag inactive | TAAR1 desens inactive | Ga16 nonsel ant inactive
CCc1ncn(CCc2ccccc2OC)c1C(C)C	TAAR1 ag 53 (no result: OXTR potentiate, OXTR ag, V1aR counter) | TAAR1 ag confirm 63 | Ga16 nonsel ag inactive | TAAR1 desens inactive | Ga16 nonsel ant inactive
COc1cccc(CN2CCN(Cc3cc4ccccc4[nH]3)CC2CCO)c1 (configuration not stated)	TAAR1 ag 63, TAAR1 antag 69 | TAAR1 ag confirm 70 | Ga16 nonsel ag 49 | TAAR1 desens 81 | Ga16 nonsel ant 56
CSCc1c(C(=O)OCC(=O)c2ccc[nH]2)oc2ccccc12	none (no result: OXTR potentiate, OXTR ag, V1aR counter)
CCCNC(=O)C12CCC(C)(c3nc4cc(C)c(C)cc4nc31)C2(C)C (configuration not stated)	none
CCCCOCC1CN(CCCC)S(=O)(=O)c2c(cccc2N2CCCC2)O1 (configuration not stated)	none (no result: OXTR potentiate, OXTR ag, V1aR counter)
Fc1ccc(NC(=S)NC2CCN(Cc3ccccc3)CC2)cc1	none
O=C(NCC1CCN(C(=O)C(=O)c2cccs2)CC1)c1ccc2c(c1)OCO2	none (no result: OXTR potentiate, OXTR ag, V1aR counter)
COc1cccc(C(=O)N[C@@H](Cc2cccnc2)C(=O)N2CCC[C@H]2C(=O)NCCc2ccccc2Cl)c1	TAAR1 ag 67, TAAR1 antag 71 (no result: OXTR potentiate, OXTR ag, V1aR counter) | TAAR1 ag confirm 83 | Ga16 nonsel ag inactive | TAAR1 desens 93 | Ga16 nonsel ant inactive
COC(=O)[C@]12C[C@H](CC(=O)NCc3cccs3)C(=O)N(Cc3ccc4c(c3)OCO4)C1=C[C@H](COCc1ccccc1)O[C@@H]2C	none (no result: OXTR potentiate, OXTR ag, V1aR counter)
Cc1ccc(-c2c(C#N)c(N)n(-c3ccc(C)cc3)c(=O)c2C#N)cc1	none
CCOC(=O)c1ccc(NC(=S)NCc2ccccc2)cc1	none
Cc1ccc2c(c1)CCCN2C(=O)c1cccs1	none
CCc1ccccc1NC(=O)Nc1ccc2c(c1)OCO2	TAAR1 ag 64 | TAAR1 ag confirm inactive | Ga16 nonsel ag inactive | TAAR1 desens inactive | Ga16 nonsel ant inactive
Nc1nc2c(-c3ccc([N+](=O)[O-])cc3)nnn2c2ccccc12	none (no result: OXTR potentiate, OXTR ag, V1aR counter)
COc1ccc(CC(=O)NC(=S)Nc2ccc(S(N)(=O)=O)cc2)cc1	OXTR ag 25, TAAR1 ag 81, V1aR counter 24 | TAAR1 ag confirm 88 | Ga16 nonsel ag 40 | TAAR1 desens inactive | Ga16 nonsel ant 28
CC(=C/c1ccccc1)/C=N/n1cnnc1	TAAR1 ag 96 | TAAR1 ag confirm inactive | Ga16 nonsel ag 59 | TAAR1 desens inactive | Ga16 nonsel ant inactive
CN(C(=O)COC(=O)c1cccs1)c1ccccc1	none (no result: OXTR potentiate, OXTR ag, V1aR counter)
CC1NC(=O)NC1CCCCCC(=O)NCCc1ccccc1 (configuration not stated)	TAAR1 ag 48 | TAAR1 ag confirm 78 | Ga16 nonsel ag inactive | TAAR1 desens 74 | Ga16 nonsel ant inactive
CCc1ccc(NC(=O)C2CCN(S(=O)(=O)c3ccc4c(c3)NC(=O)C(C)S4)CC2)cc1 (configuration not stated)	none
NNC(=S)NCCc1ccccc1	none (no result: TAAR1 ag, TAAR1 antag) | Ga16 nonsel ag inactive | Ga16 nonsel ant inactive
COc1ccc(/C=C/c2cc[n+](C(=O)Cc3ccccc3)cc2)cc1	TAAR1 ag 47 | TAAR1 ag confirm 70 | Ga16 nonsel ag inactive | TAAR1 desens inactive | Ga16 nonsel ant inactive
O=c1ccn(C2CC(O)C(COC(c3ccccc3)(c3ccccc3)c3ccccc3)O2)c(=O)[nH]1 (configuration not stated)	none (no result: OXTR potentiate, OXTR ag, V1aR counter)
Cc1ccccc1-c1cccc([C@@H]2C[C@H]3[C@H](CON3C)CN2C(=O)C(C)(C)C)c1	none (no result: OXTR potentiate, OXTR ag, V1aR counter)
CCCNC(=O)Cn1sc2nc(C)cc(C)c2c1=O	TAAR1 ag 52 | TAAR1 ag confirm inactive | Ga16 nonsel ag 21 | TAAR1 desens inactive | Ga16 nonsel ant inactive
Cc1[nH]c2ccccc2c1CCNC(=O)c1c(N)no[n+]1[O-]	none
O=C(NNC(=S)NC(=O)c1sc2ccccc2c1Cl)c1ccc(Cl)cc1	OXTR ag 46, TAAR1 ag 91, V1aR counter 57, TAAR1 antag 50 | TAAR1 ag confirm 163 | Ga16 nonsel ag 141 | TAAR1 desens 106 | Ga16 nonsel ant 103
Cc1ccc(SCC(=O)Nc2ccc(N3CCN(C)CC3)c(F)c2)c(C)c1	TAAR1 ag 60, TAAR1 antag 52 | TAAR1 ag confirm 80 | Ga16 nonsel ag inactive | TAAR1 desens 75 | Ga16 nonsel ant inactive
COc1ccc(C(=O)NC(=S)NNC(=O)c2ccc3ccccc3n2)cc1	TAAR1 ag 51 | TAAR1 ag confirm 89 | Ga16 nonsel ag 69 | TAAR1 desens inactive | Ga16 nonsel ant 37
CCc1nc2ccc(C(=O)Nc3ccc(OC)c(OC)c3)cn2c1N(C)CCC(C)C	TAAR1 ag 82 (no result: OXTR potentiate, OXTR ag, V1aR counter) | TAAR1 ag confirm 99 | Ga16 nonsel ag 68 | TAAR1 desens inactive | Ga16 nonsel ant inactive
